ChEMBL document CHEMBL4689842, “EUbOPEN Chemogenomics Library wave 1” (2021)

Tested on: HEK-293T
Experiment: Multiplex assay against HEK293T;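 as to Population Tubulin-Different-Phenotype (%): share of the cells with healthy nuclei that show this phenotype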
Format: toxicity, cell-based
Settings: human
Summary of the method: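 Per cents of healthy-nucleus cells form the tubulin, mitochondrial-mass and membrane-permeability phenotype values. Live cells were stained at seeding with Hoechst33342, BioTracker Green Microtubule Cytoskeleton Dye, MitoTracker Red and Annexin V Alexa Fluor 680. After compound addition they were imaged on a CQ1 microscope at 37°C and 5% CO2, and CellPathfinder machine-learning gating split them into Hoechst high-intensity objects or normal cells, normal cells into healthy, pyknosed or fragmented nuclei, and pyknosed cells into mitotic or apoptotic.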

[1] = 12 h, 1 µM, compound concentration 1 uM, replicate 1
[2] = 12 h, 1 µM, compound concentration 1 uM, replicate 2
[3] = 12 h, 10 µM, compound concentration 10 uM, replicate 1
[4] = 12 h, 10 µM, compound concentration 10 uM, replicate 2
[5] = 24 h, 1 µM, compound concentration 1 uM, replicate 1
[6] = 24 h, 1 µM, compound concentration 1 uM, replicate 2
[7] = 24 h, 10 µM, compound concentration 10 uM, replicate 1
[8] = 24 h, 10 µM, compound concentration 10 uM, replicate 2
[9] = 48 h, 1 µM, compound concentration 1 uM, replicate 1
[10] = 48 h, 1 µM, compound concentration 1 uM, replicate 2
[11] = 48 h, 10 µM, compound concentration 10 uM, replicate 1
[12] = 48 h, 10 µM, compound concentration 10 uM, replicate 2

CC(C)(C)NC[C@H](O)COc1nsnc1N1CCOCC1 [TIMOLOL]
Population Apoptotic (%) [1]: 47%
Population Fragmented Nuclei (%) [1]: 10%
Population Healthy Nuclei (%) [1]: 39%
Population Hoechst High Intensity Objects (%) [1]: 14%
Population Membrane Permeable-Phenotype (%) [1]: 4%
Population Mitochondria Different-Phenotype (%) [1]: 77%
Population Mitotic Cells (%) [1]: 52%
Population Normal (%) [1]: 85%
Population Pyknosed Nuclei (%) [1]: 50%
Population Tubulin-Different-Phenotype (%) [1]: 36%
Total Cell Count [1]: 281
Population Apoptotic (%) [2]: 12%
Population Fragmented Nuclei (%) [2]: 5%
Population Healthy Nuclei (%) [2]: 48%
Population Hoechst High Intensity Objects (%) [2]: 3%
Population Membrane Permeable-Phenotype (%) [2]: 8%
Population Mitochondria Different-Phenotype (%) [2]: 19%
Population Mitotic Cells (%) [2]: 87%
Population Normal (%) [2]: 96%
Population Pyknosed Nuclei (%) [2]: 45%
Population Tubulin-Different-Phenotype (%) [2]: 22%
Total Cell Count [2]: 280
Population Apoptotic (%) [3]: 55%
Population Fragmented Nuclei (%) [3]: 9%
Population Healthy Nuclei (%) [3]: 40%
Population Hoechst High Intensity Objects (%) [3]: 13%
Population Membrane Permeable-Phenotype (%) [3]: 2%
Population Mitochondria Different-Phenotype (%) [3]: 87%
Population Mitotic Cells (%) [3]: 44%
Population Normal (%) [3]: 86%
Population Pyknosed Nuclei (%) [3]: 49%
Population Tubulin-Different-Phenotype (%) [3]: 53%
Total Cell Count [3]: 293
Population Apoptotic (%) [4]: 8%
Population Fragmented Nuclei (%) [4]: 3%
Population Healthy Nuclei (%) [4]: 50%
Population Hoechst High Intensity Objects (%) [4]: 3%
Population Membrane Permeable-Phenotype (%) [4]: 4%
Population Mitochondria Different-Phenotype (%) [4]: 23%
Population Mitotic Cells (%) [4]: 91%
Population Normal (%) [4]: 96%
Population Pyknosed Nuclei (%) [4]: 46%
Population Tubulin-Different-Phenotype (%) [4]: 17%
Total Cell Count [4]: 261
Population Apoptotic (%) [5]: 49%
Population Fragmented Nuclei (%) [5]: 8%
Population Healthy Nuclei (%) [5]: 43%
Population Hoechst High Intensity Objects (%) [5]: 12%
Population Membrane Permeable-Phenotype (%) [5]: 1%
Population Mitochondria Different-Phenotype (%) [5]: 58%
Population Mitotic Cells (%) [5]: 50%
Population Normal (%) [5]: 87%
Population Pyknosed Nuclei (%) [5]: 47%
Population Tubulin-Different-Phenotype (%) [5]: 41%
Total Cell Count [5]: 293
Population Apoptotic (%) [6]: 8%
Population Fragmented Nuclei (%) [6]: 7%
Population Healthy Nuclei (%) [6]: 67%
Population Hoechst High Intensity Objects (%) [6]: 1%
Population Membrane Permeable-Phenotype (%) [6]: 11%
Population Mitochondria Different-Phenotype (%) [6]: 12%
Population Mitotic Cells (%) [6]: 91%
Population Normal (%) [6]: 98%
Population Pyknosed Nuclei (%) [6]: 24%
Population Tubulin-Different-Phenotype (%) [6]: 30%
Total Cell Count [6]: 363
Population Apoptotic (%) [7]: 44%
Population Fragmented Nuclei (%) [7]: 6%
Population Healthy Nuclei (%) [7]: 57%
Population Hoechst High Intensity Objects (%) [7]: 12%
Population Membrane Permeable-Phenotype (%) [7]: 2%
Population Mitochondria Different-Phenotype (%) [7]: 70%
Population Mitotic Cells (%) [7]: 55%
Population Normal (%) [7]: 87%
Population Pyknosed Nuclei (%) [7]: 35%
Population Tubulin-Different-Phenotype (%) [7]: 40%
Total Cell Count [7]: 360
Population Apoptotic (%) [8]: 8%
Population Fragmented Nuclei (%) [8]: 3%
Population Healthy Nuclei (%) [8]: 71%
Population Hoechst High Intensity Objects (%) [8]: 3%
Population Membrane Permeable-Phenotype (%) [8]: 4%
Population Mitochondria Different-Phenotype (%) [8]: 17%
Population Mitotic Cells (%) [8]: 91%
Population Normal (%) [8]: 96%
Population Pyknosed Nuclei (%) [8]: 24%
Population Tubulin-Different-Phenotype (%) [8]: 18%
Total Cell Count [8]: 355
Population Apoptotic (%) [9]: 52%
Population Fragmented Nuclei (%) [9]: 18%
Population Healthy Nuclei (%) [9]: 46%
Population Hoechst High Intensity Objects (%) [9]: 10%
Population Membrane Permeable-Phenotype (%) [9]: 6%
Population Mitochondria Different-Phenotype (%) [9]: 23%
Population Mitotic Cells (%) [9]: 47%
Population Normal (%) [9]: 89%
Population Pyknosed Nuclei (%) [9]: 34%
Population Tubulin-Different-Phenotype (%) [9]: 33%
Total Cell Count [9]: 373
Population Apoptotic (%) [10]: 16%
Population Fragmented Nuclei (%) [10]: 5%
Population Healthy Nuclei (%) [10]: 82%
Population Hoechst High Intensity Objects (%) [10]: 2%
Population Mitochondria Different-Phenotype (%) [10]: 3%
Population Mitotic Cells (%) [10]: 83%
Population Normal (%) [10]: 97%
Population Pyknosed Nuclei (%) [10]: 12%
Population Tubulin-Different-Phenotype (%) [10]: 25%
Total Cell Count [10]: 733
Population Apoptotic (%) [11]: 42%
Population Fragmented Nuclei (%) [11]: 12%
Population Healthy Nuclei (%) [11]: 65%
Population Hoechst High Intensity Objects (%) [11]: 5%
Population Membrane Permeable-Phenotype (%) [11]: 0%
Population Mitochondria Different-Phenotype (%) [11]: 23%
Population Mitotic Cells (%) [11]: 57%
Population Normal (%) [11]: 94%
Population Pyknosed Nuclei (%) [11]: 22%
Population Tubulin-Different-Phenotype (%) [11]: 20%
Total Cell Count [11]: 545
Population Apoptotic (%) [12]: 6%
Population Fragmented Nuclei (%) [12]: 7%
Population Healthy Nuclei (%) [12]: 85%
Population Hoechst High Intensity Objects (%) [12]: 2%
Population Membrane Permeable-Phenotype (%) [12]: 2%
Population Mitochondria Different-Phenotype (%) [12]: 4%
Population Mitotic Cells (%) [12]: 93%
Population Normal (%) [12]: 97%
Population Pyknosed Nuclei (%) [12]: 7%
Population Tubulin-Different-Phenotype (%) [12]: 17%
Total Cell Count [12]: 660
